# Published values of several laboratories.
# Protocols differ between the studies behind these lines.
# Target: Serine/threonine-protein kinase 17A (STK17A, Homo sapiens, UniProt Q9UEE5)
# One construct used (Q9UEE5 1-414): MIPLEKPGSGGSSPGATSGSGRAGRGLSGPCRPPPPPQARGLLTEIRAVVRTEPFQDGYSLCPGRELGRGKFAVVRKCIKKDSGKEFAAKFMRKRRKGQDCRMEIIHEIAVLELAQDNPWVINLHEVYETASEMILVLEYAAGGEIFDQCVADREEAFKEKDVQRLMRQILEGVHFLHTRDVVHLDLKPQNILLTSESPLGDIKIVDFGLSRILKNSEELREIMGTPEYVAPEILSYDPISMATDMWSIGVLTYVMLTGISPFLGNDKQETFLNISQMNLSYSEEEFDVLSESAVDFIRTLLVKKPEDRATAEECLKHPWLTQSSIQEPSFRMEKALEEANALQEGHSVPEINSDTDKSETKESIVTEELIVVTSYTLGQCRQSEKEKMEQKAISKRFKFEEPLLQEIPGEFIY
SMILES,observed,technique,tested at,remaining binding
COc1cnc(Nc2cccc(S(N)(=O)=O)c2)nc1N1CCN(c2ccccc2)CC1,binding,competition with immobilised ligand,1 µM,100%
c1ccc(N2CCN(Cc3nc4ccccc4[nH]3)CC2)nc1,cell-free assay,competition with immobilised ligand,1 µM,100%
N[C@@H]1CCN(c2nccc(-c3cnn4ncccc34)n2)C1,binding,,1 µM,100%
CNC(=O)Nc1ccc2c(c1)CC[C@@]21OC(=O)N(CC(=O)N(Cc2ccc(F)cc2)[C@@H](C)C(F)(F)F)C1=O,cell-free assay,competition with immobilised ligand,1 µM,100%
O=C(NCCCN1CCOCC1)c1ccc(Nc2ncc(Cl)c(-c3ccc(Cl)s3)n2)cc1,binding,competition with immobilised ligand,1 µM,0.85%
CN(C)c1nccc(-c2cnn3ncccc23)n1,binding,,1 µM,76%
CSc1cccnc1N1CCN(Cc2nc3ccccc3[nH]2)CC1,cell-free assay,competition with immobilised ligand,1 µM,98%
c1cncc(-c2cccc(Nc3nccc(NC4CCCCC4)n3)c2)c1,binding,competition with immobilised ligand,10 µM,47%
O=C(NCc1ncc(C(F)(F)F)cc1Cl)c1ccc2c(c1)C1(CCS(=O)(=O)CC1)[C@@H](C1CC1)N2S(=O)(=O)c1ccc(F)cc1,cell-free assay,competition with immobilised ligand,1 µM,73%
COc1ncc2cc3ccccc3nc2c1C#N,cell-free assay,competition with immobilised ligand,5 µM,100%
C=CC(=O)N1CCC(C(=O)NCC(=O)N2CCN(c3nc(-c4cnc(N)nc4C(F)F)nc(N4CCOCC4)n3)CC2)CC1,binding,competition with immobilised ligand,1 µM,100%
F[C@@H]1CCN(c2nccc(-c3cnn4ncccc34)n2)C1,binding,,1 µM,100%
O=C(c1ccc(Nc2nccc(-c3cc4ccccc4s3)n2)cc1)N1CCC(N2CCCC2)CC1,binding,competition with immobilised ligand,1 µM,0.3%
CN(C)c1nccc(-c2cnc3ncccn23)n1,binding,,1 µM,100%
O=S(=O)(NC1CCC(c2cc(F)ccc2F)(S(=O)(=O)c2ccc(Cl)cc2)CC1)C(F)(F)F (stereo not shown),cell-free assay,competition with immobilised ligand,1 µM,86%
C[C@@H]1CCN(c2nccc(-c3cnn4ncccc34)n2)C1,binding,,1 µM,19%
O=C(NCCCN1CCOCC1)c1ccc(Nc2nccc(-c3cc4ccccc4s3)n2)cc1,binding,competition with immobilised ligand,1 µM,0%
O=C(Nc1c[nH]nc1C(=O)NC1CCNCC1)c1cc(F)cc(F)c1,binding,competition with immobilised ligand,1 µM,95%
C[C@H](c1cccc(C#N)c1)n1cc(Cl)cc(C(N)=O)c1=N,cell-free assay,competition with immobilised ligand,1 µM,85%
CN(C)c1ncc(F)c(-c2cnn3ncccc23)n1,binding,,1 µM,95%
COc1cc(-c2cn(C3CCc4c(F)cccc4N(CC(F)(F)F)C3=O)nn2)ccc1-n1cnc(C)c1 (stereo not shown),cell-free assay,competition with immobilised ligand,1 µM,100%
C[C@@H](c1ccc(-n2cnc3c(N)ncnc32)cc1)N1CCc2nn(C)c(Cc3ccccc3)c2C1=O,binding,competition with immobilised ligand,0.1 µM,91%
